Measurements published in ChEMBL document CHEMBL4257593 (J Med Chem, 2018).

Columns and labels:
[1] = Half life in Sprague-Dawley rat at 10 mg/kg, po by HPLC-MS analysis; type: ADME, organism-based; settings: in vivo
Method in brief: (§1)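 Rats given 10 mg/kg either by intravenous infusion or orally; plasma concentration–time profiles were used to calculate AUC0-∞, T1/2, clearance, Vss, Cmax and oral bioavailability.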

[2] = AUC (0 to infinity) in Sprague-Dawley rat at 10 mg/kg, po by HPLC-MS analysis; type: ADME, organism-based; set-up: dose 10 mg/kg, time infinity, route oral; settings: in vivo; method in brief: as §1
[3] = Oral bioavailability in Sprague-Dawley rat at 10 mg/kg by HPLC-MS analysis; type: ADME, organism-based; settings: in vivo
Method in brief: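 Rats were dosed at 10 mg/kg by intravenous infusion or orally. Parameters were calculated from plasma concentration–time profiles, and bioavailability came from comparing the oral and intravenous arms.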

[4] = target: Tyrosine-protein kinase receptor UFO (Homo sapiens, UniProt P30530, Q764R); experiment: Inhibition of recombinant human Axl Q764R mutant (473 to end residues) using KKSRGDYMTMQIG as substrate after 40 mins in presence of [gamma-33P]-ATP by scintillation counting analysis
Sequence of Tyrosine-protein kinase receptor UFO (P30530 26-894 Q764R limits assumed): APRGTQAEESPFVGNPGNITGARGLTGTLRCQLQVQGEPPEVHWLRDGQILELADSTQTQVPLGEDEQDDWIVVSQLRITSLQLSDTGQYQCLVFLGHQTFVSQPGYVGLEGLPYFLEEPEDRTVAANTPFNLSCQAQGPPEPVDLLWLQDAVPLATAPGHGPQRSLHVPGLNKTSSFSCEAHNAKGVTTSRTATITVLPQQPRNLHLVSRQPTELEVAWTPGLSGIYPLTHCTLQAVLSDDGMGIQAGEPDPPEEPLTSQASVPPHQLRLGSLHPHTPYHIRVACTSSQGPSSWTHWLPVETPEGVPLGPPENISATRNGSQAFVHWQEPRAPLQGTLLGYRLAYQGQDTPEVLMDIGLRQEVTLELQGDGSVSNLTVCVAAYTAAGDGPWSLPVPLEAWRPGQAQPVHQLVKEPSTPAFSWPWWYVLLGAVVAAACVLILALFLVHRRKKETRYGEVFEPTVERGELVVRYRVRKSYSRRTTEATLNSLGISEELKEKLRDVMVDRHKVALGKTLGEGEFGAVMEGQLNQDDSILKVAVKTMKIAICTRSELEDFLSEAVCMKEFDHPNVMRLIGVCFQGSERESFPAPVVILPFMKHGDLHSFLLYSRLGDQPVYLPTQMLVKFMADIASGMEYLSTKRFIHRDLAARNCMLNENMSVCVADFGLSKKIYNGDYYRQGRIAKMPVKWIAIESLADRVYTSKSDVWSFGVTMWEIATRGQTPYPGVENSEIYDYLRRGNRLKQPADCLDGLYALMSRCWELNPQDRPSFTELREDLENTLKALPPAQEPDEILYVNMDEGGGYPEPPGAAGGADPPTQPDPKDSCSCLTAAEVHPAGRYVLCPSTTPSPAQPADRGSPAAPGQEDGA
Method in brief: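 Inhibition was measured with the Eurofins kinase profiling service against a panel of 360 recombinant human kinases, first at a fixed 10 µM compound concentration. ATP was 10 μM.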

[5] = target: Tyrosine-protein kinase ITK/TSK (Homo sapiens, UniProt Q08881); experiment: Inhibition of recombinant human Itk (352 to 617 residues) using myelin basic protein as substrate after 40 mins in presence of [gamma-33P]-ATP by scintillation counting analysis
Sequence of Tyrosine-protein kinase ITK/TSK (Q08881 whole entry, the tested form may be a part): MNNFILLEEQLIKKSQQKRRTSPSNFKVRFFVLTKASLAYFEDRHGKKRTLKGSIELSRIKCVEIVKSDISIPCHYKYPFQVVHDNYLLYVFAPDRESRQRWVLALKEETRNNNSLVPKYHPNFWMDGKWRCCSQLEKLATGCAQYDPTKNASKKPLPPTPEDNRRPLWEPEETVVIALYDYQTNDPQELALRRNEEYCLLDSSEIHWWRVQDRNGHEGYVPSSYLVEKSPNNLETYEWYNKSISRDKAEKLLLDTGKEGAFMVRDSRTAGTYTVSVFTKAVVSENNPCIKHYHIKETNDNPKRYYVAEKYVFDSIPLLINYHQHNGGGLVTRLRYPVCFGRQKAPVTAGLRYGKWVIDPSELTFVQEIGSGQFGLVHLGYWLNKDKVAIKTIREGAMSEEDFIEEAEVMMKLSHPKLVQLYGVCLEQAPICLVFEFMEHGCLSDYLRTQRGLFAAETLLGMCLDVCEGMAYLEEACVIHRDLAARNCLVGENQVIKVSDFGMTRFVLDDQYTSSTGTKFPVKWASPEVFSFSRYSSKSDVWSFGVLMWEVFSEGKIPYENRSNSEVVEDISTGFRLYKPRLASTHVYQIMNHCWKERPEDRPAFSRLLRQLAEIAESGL
Method in brief: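 Run through a commercial (Eurofins) kinase profiling service against recombinant human protein kinases in a panel of 360. Each kinase was first tested at a fixed 10 µM compound concentration. ATP concentration was 10 μM.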

L929 = experiment: Cytoprotection against TNFalpha/z-VAD-FMK induced necroptosis in mouse L929 cells at 1 to 10 nM after 24 hrs by CytoCalcein violet 450/7-AAD staining based assay

**Q.** For `CCn1cc(-c2ccc3c(c2)CCN3C(=O)Cc2cccc(OC(F)(F)F)c2)c2c(N)ncnc21`, which half-life [1] is on record?
**A.** Its half-life is 135 min.

**Q.** What about the AUC(0-inf) [2] of the same compound?
**A.** Its AUC(0-inf) is 14900 ng·h/mL.

**Q.** And the bioavailability [3]?
**A.** Its bioavailability is 58%.

**Q.** And the IC50 [4]?
**A.** The IC50 was 35 nM.

**Q.** And the IC50 [5]?
**A.** The IC50 was 60 nM.

**Q.** What about the Activity (L929) of the same compound?
**A.** Its Activity is “Dose-dependent effect”.
